Experimental data of several laboratories.
Protocols differ between the studies behind these lines. In brackets after ≈: the same amount, converted by molar mass.

The MIC of `CCN1CCc2c(sc(N)c2C(=O)NCc2ccccc2)C1` is reported as over 300 µM (Mycobacterium tuberculosis; microbial growth, resazurin; H37RV).
The IC50 of `c1ccc(C2CCN(c3nc(-c4cnn5cccnc45)nc4ccccc34)C2)nc1` (stereo not drawn) is reported as 1.11 µM (Trypanosoma cruzi; parasite growth, imaging; U2OS; intracellular, amastigote).
`COc1ccc(NC(=O)c2c(Nc3ccccc3)sc(C(=O)NN=Cc3ccc(Cl)cc3)c2NC(C)=O)cc1` has a viability of 92.3% (HepG2; cell growth or viability, SRB; 0.1 µM, 48 h).
For `CCOC(=O)c1ccc(-n2c(C)cc(/C=C/c3ccc(OCC)cc3)c(C#N)c2=O)cc1`, the viability was 72% (HepG2; cell growth or viability, MTT; 25 µM, 24 h).
`CCN1CCc2c(sc(N)c2C(=O)NCc2ccc(C)cc2)C1` gave an MIC of over 300 µM (Mycobacterium tuberculosis; microbial growth, resazurin; H37RV).
`OC1(c2ccccc2)CCN(c2nc(-c3ccccn3)nc3ccccc23)C1` (stereo not drawn) gave an IC50 of 3.51 µM (Trypanosoma cruzi; parasite growth, imaging; U2OS; intracellular, amastigote).
`Nc1sc(-c2ccccc2)cc1C(=O)NC12CC3CC(CC(C3)C1)C2` has an MIC of over 200 µM (Mycobacterium tuberculosis; microbial growth, resazurin; H37RV).
For `Cn1nccc1-c1nc(N2CCC(c3ccccn3)C2)c2ccccc2n1` (stereo not drawn), the IC50 was 16.4 µM (Trypanosoma cruzi; parasite growth, imaging; U2OS; intracellular, amastigote).
`COc1ccc(NC(=O)c2c(Nc3ccccc3)sc(C#N)c2NC(=O)CNc2ccc(Cl)cc2)cc1` gave a viability of 86.1% (HepG2; cell growth or viability, SRB; 10 nM, 48 h).
The viability of `CCOC(=O)c1ccc(-n2c(C)cc(C)c(C#N)c2=O)cc1` is reported as 76.1% (HepG2; cell growth or viability, MTT; 12.5 µM, 24 h).
With `Cc1ccc(CNC(=O)c2c(N)sc3c2CCCC3)cc1` the MIC was 333 µM (≈ 100 µg/mL) (Mycobacterium tuberculosis; microbial growth, resazurin; H37RV).
`COc1ccc(NC(=O)c2c(Nc3ccccc3)sc(C#N)c2NC(=O)CNc2ccc(O)cc2)cc1` has a viability of 77.2% (HepG2; cell growth or viability, SRB; 1 µM, 48 h).
